In the library only some 1.8% were active in any assay of this set; here they are far more common.
LMPTP inh: blocks human LMPTP phosphatase; P24666; recombinant LMPTP-A, OMFP fluorogenic substrate, fluorescence intensity; inhibition, % at 20 µM; actives 0.22% (n = 360,000); AID 651560;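 active = compounds that cut the enzyme signal by at least half of the control window in the single-dose screen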;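 note: plate controls were DMSO wells with enzyme plus substrate for no effect and substrate without enzyme for full effect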
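Buffer or medium: Bis-Tris pH 6.0, DTT, detergent; Assay system: LMPTP-A enzyme; Quantity: 0.625 nM enzyme; Detection: endpoint fluorescence intensity; Times: 50 min dark incubation at room temperature; Controls: substrate-only low control, DMSO enzyme-plus-substrate high control; Doses: single 20 µM dose; Read-out: percent inhibition versus substrate-only and uninhibited controls; Reagent: 400 µM OMFP.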
HKDC1 inhibitor: inhibitors of human hexokinase HKDC1 | AID 493160 | inhibition, % at 20 µM | actives 0.16% (n = 340,000) | recombinant HKDC1, G6PDH/diaphorase resazurin coupled fluorescence | Q2TB90;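 active = inhibition above about 35% when tested at 20 µM, limit read from the data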;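 note: plate controls were DMSO wells with enzyme for no effect and DMSO wells lacking enzyme for full effect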
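Material: recombinant HKDC1 hexokinase; Amount: HKDC1 at 5 µg/mL; Medium: Tris pH 8.0 buffer with MgCl2, Tween-20, BSA, BME; Schedule: 90 min reaction incubation at room temperature, dark; Technique: coupled resazurin fluorescence, excitation 525 nm, emission 613 nm.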
SUMO1-SIM PPI: SUMO1-SIM interaction modulation | P63165 | SUMO1 binding to a labelled peptide, TR-FRET, 1 h | inhibition, % at 20 µM | actives 0.33% (n = 360,000) | AID 602429; in the data active = inhibition above about 37%
Scp1 inh: Scp-1 (human) phosphatase inhibition; Q9GZU7; Recombinant Scp1, phosphopeptide, malachite green phosphate absorbance; inhibition, % at 20 µM; actives 0.88% (n = 340,000);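 active = inhibition above about 50% at 20 µM, limit read from the data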;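 note: plate controls were DMSO wells with enzyme for no effect and wells lacking enzyme for full effect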
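Test system: SCP-1 phosphatase catalytic domain, residues 76-261; measured by: colorimetric phosphate reagent with accelerator and stabiliser, absorbance at 630 nm; timing: enzyme reaction 45 min at room temperature, colour 5 min, stabilisation 30 min; also added: Phosphorylated 17-residue peptide substrate; compound dosing: one concentration, 20 µM, with 1.0% DMSO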
DNMT1 inh: inhibitors of human DNMT1 | DNMT1 molecular beacon, Hinp1I cleavage, fluorescence | inhibition (reported as % activation of signal), % at 10 µM | actives 0.83% (n = 360,000) | AID 588458; in the data active = inhibition above about 50%
STEP inh: STEP (human) phosphatase inhibition. recombinant STEP, OMFP fluorogenic substrate, fluorescence. inhibition, % at 20 µM. actives 0.25% (n = 360,000). AID 588621;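 active = inhibition at 20 µM, scaled per plate between control wells, above about 37%, limit read from the data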;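 note: 0% = DMSO with enzyme and substrate and 100% = substrate only without enzyme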
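Material: STEP (striatal-enriched tyrosine phosphatase) enzyme, cell-free; Compound dosing: 20 µM single dose in 1% DMSO; Technique: fluorescence read at 480 nm ex / 540 nm em; Times: reaction 20 min, ambient temperature; Medium: 50 mM Bis-Tris pH 6.0 with 2.5 mM DTT and 0.005% Tween 20; Also added: OMFP at 25 µM.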
Scp1 confirm: confirmation of human Scp-1 phosphatase inhibitors | actives 61% (n = 2,500) | shares compounds with Scp1 inh | AID 540281 | recombinant SCP-1 catalytic domain, phosphate release, malachite green absorbance | inhibition, % at 20 µM;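 note: plate controls were DMSO with enzyme for no effect and buffer wells lacking enzyme for full effect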
Scp-1 MG ctr: interferes with malachite green readout, flagging false Scp-1 hits | 2,500 tested, under 10 active | apparent inhibition (interference), % at 20 µM | shares compounds with Scp1 inh | Colorimetric interference counterscreen, malachite green absorbance 630 nm;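 note: compounds added after enzyme reaction finished so only phosphate colour detection is probed; plate controls were DMSO wells with completed Scp-1 reaction for no effect and substrate wells lacking enzyme for full effect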
Scp1 DSF: Scp-1 (human) binding by thermal shift. shares compounds with Scp1 inh. Recombinant SCP1, Sypro Orange thermal shift Tm. thermal shift relative to vanadate control, % at 40 µM. actives 25% (n = 1,500);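 active = substances whose mean melting-temperature shift, as a percentage of the reference inhibitor's shift, reaches about 5.3%, limit read from the data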;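 note: 0% = Tm of DMSO wells and 100% = Tm with sodium orthovanadate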
* hit, by the source's call; . = no result shown.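 Rule for the calls, unless noted: active = inhibition of at least 30% at 20 µM; inactive = the rest.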

SMILES	LMPTP inh	HKDC1 inhibitor	SUMO1-SIM PPI	Scp1 inh	DNMT1 inh	STEP inh	Scp1 confirm	Scp-1 MG ctr	others
O=c1oc2ccccc2c2c1ccc1ccccc12	2.9	-1.3	-26.4	79.6*	23.4	1.0	25.3	-20.0
CN(C)C(=O)c1cccc(-c2cnc3c(NC=O)cc(-c4ccccc4Cl)cn23)c1	1.2	.	-4.2	.	-5.5	1.9	.	.
O=C1C(Cl)=C(N2CCOCC2)C(=O)N1c1ccc(Br)cc1	1.1	-3.2	-23.2	0.1	-3.1	6.8	.	.
Cc1ccc(SC[C@H](C)CN2CCC(NC(=O)OCc3ccccc3)CCC2=O)cc1 (some centres undefined)	0.9	.	-0.6	.	.	.	.	.
O=C(O)c1cc(-c2ccc(/C=C3\NC(=O)N(c4ccccc4)C3=O)o2)ccc1Cl	-1.2	1.9	8.8	72.6*	56.9*	40.2*	55.3*	-8.5	Scp1 DSF=9.1*
COc1ccc(Br)cc1C(=O)N/N=C/c1ccc([N+](=O)[O-])cc1	43.2	-2.9	-1.3	99.4*	15.1	20.9	33.0*	-7.3	Scp1 DSF=1.9
COc1ccc(C(C)(O)c2nc(-c3ccoc3)cs2)cc1 (centres undefined)	-0.1	.	-0.2	.	-4.4	2.1	.	.
CC1=C(C(=O)N2CCCCCC2)CC(CC(=O)NC(c2ccccc2)c2ccccc2)C(=O)N1CCC1=CCCCC1 (centres undefined)	11.2	.	13.6	.	.	.	.	.
CC(C)NC(=O)N(C)C[C@H]1Oc2ccc(NS(=O)(=O)c3cn(C)cn3)cc2C(=O)N([C@H](C)CO)C[C@@H]1C	-1.5	-4.5	6.5	81.5*	10.0	-5.0	6.0	-9.0
C/C(=N\NC(=O)c1ccncc1)c1cccc(NC(=O)c2ccc(Cl)s2)c1	-0.6	2.0	-4.1	-6.9	-0.9	-2.3	.	.
CCc1c(O)nc2sc3ccccc3n2c1=O	0.1	3.1	-1.1	-7.0	0.0	0.2	.	.
C1=CC2=NC34CCCCC3CC3=C(CCCC3)N4C2=CC1=NC1CCCCC1 (centres undefined)	9.8	10.1	-12.0	68.0*	-4.2	3.1	-6.2	-4.6
COc1ccc(N2CCN(C(CNC(C)=O)c3ccc4c(c3)OCO4)CC2)cc1 (centres undefined)	-2.5	-4.4	-1.6	6.2	0.7	-0.5	.	.
COc1ccc(NC(=O)C2(C)CCN2C(=O)c2ccc(C(C)(C)C)cc2)cc1OC (centres undefined)	2.5	.	-1.7	.	1.0	-0.5	.	.
COc1ccc(OC)c(NC(=O)CSc2sc3c(O)cc(=O)[nH]c3c2C#N)c1	43.8	8.9	11.6	69.6*	16.2	13.1	55.3*	-12.3	Scp1 DSF=10.6*
CCC1(c2ccc(C)cc2)NC(=O)N(C(C)C(=O)Nc2ccc(N3CCOCC3)cc2)C1=O (centres undefined)	-0.3	4.7	-0.2	-2.7	-3.4	-2.9	.	.
C(=C\c1ccc2nncn2c1)/c1ccccc1	0.3	.	-17.3	.	15.9	0.0	.	.
C=C(C)C(=O)OCC(O)COc1ccc(C(C)(C)c2ccc(OCC(O)COC(=O)C(=C)C)cc2)cc1 (centres undefined)	1.4	2.0	-5.8	-13.9	-29.5	-4.2	.	.
CSc1cccc(N2CC(C(=O)Nc3cccc(S(=O)(=O)N4CCCC4)c3)CC2=O)c1 (centres undefined)	1.0	5.0	-1.2	73.6*	0.1	-2.8	76.1*	-23.8	Scp1 DSF=-14.4
CCOc1c(Br)cc(Br)cc1/C=C1\SC(N)=NC1=O	0.2	0.7	2.9	85.1*	16.9	2.2	8.6	-13.1
COc1cccc(NC(=O)C2CCCN(S(=O)(=O)c3cccc4cccnc34)C2)c1 (centres undefined)	-0.5	-4.0	-0.7	86.4*	-1.6	2.4	5.4	-1.0
CC(=O)[C@H]1CC[C@H]2[C@@H]3C=CC4=CC(=O)CC[C@@]4(C)[C@@H]3CC[C@]12C	-0.9	-3.4	-18.2	-8.8	0.2	2.6	.	.
CCOC(=O)c1nn(-c2ccc(C)cc2)c(=O)cc1OCC(=O)Nc1cccc(OC)c1	-0.4	-4.1	4.3	-6.2	1.5	-1.1	.	.
CC1(C(=O)NCc2ccccc2Br)CCN1C(=O)Cc1ccc(-c2ccccc2)cc1 (centres undefined)	5.4	.	0.0	.	-2.4	3.0	.	.
O=C(COc1ccc2oc(-c3ccccc3)cc(=O)c2c1)NCc1ccco1	7.7	6.2	6.2	81.7*	17.0	0.0	58.8*	-12.0	Scp1 DSF=-6.3
SMILES	LMPTP inh	HKDC1 inhibitor	SUMO1-SIM PPI	Scp1 inh	DNMT1 inh	STEP inh	Scp1 confirm	Scp-1 MG ctr	others
O=C1N/C(=N/S(=O)(=O)c2ccccc2)S/C1=C/c1cccnc1	-1.5	-5.1	-2.2	-0.8	4.3	-0.7	.	.
CCn1c(C)[n+](Cc2ccccc2)c2ccc(C(=O)OC)cc21	1.1	-6.3	-0.3	101.7*	3.8	-2.8	52.5*	-6.0	Scp1 DSF=-3.6
NC(=O)COc1ccc(-n2cnnn2)cc1	11.5	-2.9	1.6	68.3*	26.5	6.3	52.2*	-11.8	Scp1 DSF=-2.2
CN1OC[C@@H]2CN(Cc3ccc(Cl)cc3)[C@H](c3ccc(-n4ccnc4)cc3)C[C@@H]21	2.5	.	-5.1	.	1.0	-1.7	.	.
COC(=O)Cn1c(=O)c2c(n(Cc3ccccc3)c1=O)N/C(=C/c1ccc(Br)cc1)C2=O	2.3	7.7	-1.1	107.2*	-2.8	13.7	56.5*	-14.5	Scp1 DSF=11.9*
CN1C(=O)S/C(=C/c2cccn2-c2cccc(C(=O)O)c2)C1=O	0.9	-1.0	-13.2	6.7	21.3	9.9	.	.
Cc1cc(C)c2c(n1)SCC(=O)N2CC(=O)Nc1c(C)cccc1C	-1.8	-4.2	6.5	52.4*	4.0	2.8	-14.2	-11.5
CCOC(=O)Cn1c2[n+](c3ccccc31)CC(O)CS2 (centres undefined)	-2.3	14.8	2.9	101.7*	1.8	-1.7	91.2*	-8.7	Scp1 DSF=-18.6
Cc1cc(C)c2c(n1)SCC(=O)N2CC(=O)Nc1cccc(Cl)c1	-0.2	-2.6	4.3	-1.2	-3.3	-0.5	.	.
Nc1c(N2CCOCC2)cc(Cl)c2nonc12	-0.5	15.3	8.8	-0.1	3.1	15.3	.	.
O=C1C=CC(=Nc2cccc3c2C(=O)c2ccccc2-3)O1	12.9	16.6	-15.5	61.0*	41.5	1.4	-19.7	-22.1
NC(=O)CC(c1ccccc1)c1ccc2c(c1)OCO2 (centres undefined)	-0.6	2.3	20.5	-5.2	1.1	3.0	.	.
O=C(Nc1ccc(F)cc1F)c1cc(-c2ccco2)nc2ccccc12	-0.3	-3.5	-2.9	0.7	-5.8	1.0	.	.

Compound activity: PubChem BioAssay, Sanford-Burnham Center for Chemical Genomics
